In ChEMBL document CHEMBL3425443, “Improved angiostatic activity of dasatinib by modulation with hydrophobic chains” (ACS Med Chem Lett, 2015):

Legend:
[1] = Cytotoxicity against human ECRF24 cells after 72 hrs by MTT assay; type: functional, cell-based; conditions: ECRF24, 72 h
Summary of the method: (§1)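 Proliferation inhibition measured in human A2780 ovarian carcinoma, ECRF24 immortalized endothelial and HEK-293 embryonic kidney cells; IC50 values in μM reported as means ± SD.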

[2] = system: HEK293; assay: Cytotoxicity against human HEK293 cells after 72 hrs by MTT assay; type: cell-based; conditions: HEK293, 72 h; summary of the method: as §1
[3] = Angiostatic activity in human ECRF24 cells assessed as inhibition of cell migration at 50 uM after 7 hrs by laser scanner cytometry based wound closure assay; type: functional; conditions: ECRF24, 7 h
Summary of the method: (§2)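 ECRF24 endothelial monolayers wounded, then incubated 7 h with compound across a concentration range; wound closure quantified to give migration inhibition. Error bars are standard error of the mean; significance set at p < 0.05 and p < 0.01.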

[4] = system: Chorioallantoic membrane; assay: Antiangiogenic activity in chicken embryo chorioallantoic membrane model assessed as inhibition of vasculature formation at 20 uM, iv dosed for 3 consecutive days by FITC-dextran fluorescence angiography; type: functional, Gallus gallus
[5] = Selectivity index, ratio of cytotoxic IC50 for HEK293 cells to antiangiogenic activity in chicken embryo chorioallantoic membrane model
[6] = system: ECRF24; assay: Angiostatic activity in human ECRF24 cells assessed as inhibition of cell migration after 7 hrs by laser scanner cytometry based wound closure assay; type: functional; summary of the method: as §2
[7] = system: A2780; assay: Cytotoxicity against human A2780 cells after 72 hrs by MTT assay; type: functional, cell-based; conditions: A2780, 72 h; summary of the method: as §1

| SMILES | IC50 [1] [µM] | IC50 [2] [µM] | inhibition at 50 µM [3] [%] | inhibition (INH) [4] [%] | Selectivity Index [5] | inhibition [6] | IC50 [7] [µM] |
| --- | --- | --- | --- | --- | --- | --- | --- |
| Cc1nc(Nc2ncc(C(=O)Nc3c(C)cccc3Cl)s2)cc(N2CCN(CCOC(=O)CCCC(=O)OCCC(F)(F)C(F)(F)C(F)(F)C(F)(F)C(F)(F)C(F)(F)C(F)(F)C(F)(F)F)CC2)n1 | 57 | > 500 | 15 | 45 | 25 | Dose-dependent effect | 121 |
| CCCCCCCCCCCCOC(=O)CCCC(=O)OCCN1CCN(c2cc(Nc3ncc(C(=O)Nc4c(C)cccc4Cl)s3)nc(C)n2)CC1 | 135 | > 500 | – | – | – | – | 53 |
| Cc1nc(Nc2ncc(C(=O)Nc3c(C)cccc3Cl)s2)cc(N2CCN(CCOC(=O)CCC(=O)OCCC(F)(F)C(F)(F)C(F)(F)C(F)(F)C(F)(F)C(F)(F)F)CC2)n1 | 122 | 58 | – | – | – | – | 130 |
| Cc1nc(Nc2ncc(C(=O)Nc3c(C)cccc3Cl)s2)cc(N2CCN(CCOC(=O)CCCC(=O)OCCC(F)(F)C(F)(F)C(F)(F)C(F)(F)C(F)(F)C(F)(F)C(F)(F)C(F)(F)C(F)(F)C(F)(F)F)CC2)n1 | 102 | > 500 | – | – | – | – | > 500 |
| CCCCCCCCCCOC(=O)CCC(=O)OCCN1CCN(c2cc(Nc3ncc(C(=O)Nc4c(C)cccc4Cl)s3)nc(C)n2)CC1 | 30 | 46 | – | – | – | – | 22.5 |
| CCCCCCCCCCCCOC(=O)CCC(=O)OCCN1CCN(c2cc(Nc3ncc(C(=O)Nc4c(C)cccc4Cl)s3)nc(C)n2)CC1 | 27 | > 500 | – | – | – | – | 45 |
| CCCCCCCCOC(=O)CCC(=O)OCCN1CCN(c2cc(Nc3ncc(C(=O)Nc4c(C)cccc4Cl)s3)nc(C)n2)CC1 | 7.8 | 52 | – | – | – | – | 10.6 |
| Cc1nc(Nc2ncc(C(=O)Nc3c(C)cccc3Cl)s2)cc(N2CCN(CCOC(=O)CCC(=O)OCCC(F)(F)C(F)(F)C(F)(F)C(F)(F)C(F)(F)C(F)(F)C(F)(F)C(F)(F)F)CC2)n1 | 96 | > 500 | – | – | – | – | 118 |
| Cc1nc(Nc2ncc(C(=O)Nc3c(C)cccc3Cl)s2)cc(N2CCN(CCO)CC2)n1.O [DASATINIB] | 5.7 | 14.3 | 65 | 8 | – | Dose-dependent effect | 8.7 |
| CCCCCCCCCCCCCCCCCCOC(=O)CCCC(=O)OCCN1CCN(c2cc(Nc3ncc(C(=O)Nc4c(C)cccc4Cl)s3)nc(C)n2)CC1 | 101 | > 500 | – | – | – | – | 125 |
| CCCCCCCCOC(=O)CCCC(=O)OCCN1CCN(c2cc(Nc3ncc(C(=O)Nc4c(C)cccc4Cl)s3)nc(C)n2)CC1 | 18 | 18 | – | – | – | – | 12 |
| Cc1nc(Nc2ncc(C(=O)Nc3c(C)cccc3Cl)s2)cc(N2CCN(CCOC(=O)CCC(=O)OCCC(F)(F)C(F)(F)C(F)(F)C(F)(F)C(F)(F)C(F)(F)C(F)(F)C(F)(F)C(F)(F)C(F)(F)F)CC2)n1 | 24 | > 500 | – | 18 | – | – | 90 |
| CCCCCCCCCCOC(=O)CCCC(=O)OCCN1CCN(c2cc(Nc3ncc(C(=O)Nc4c(C)cccc4Cl)s3)nc(C)n2)CC1 | 34 | 29 | – | – | – | – | 119 |
| CCCCCCCCCCCCCCCCCCOC(=O)CCC(=O)OCCN1CCN(c2cc(Nc3ncc(C(=O)Nc4c(C)cccc4Cl)s3)nc(C)n2)CC1 | 105 | > 500 | – | – | – | – | 108 |
| Cc1nc(Nc2ncc(C(=O)Nc3c(C)cccc3Cl)s2)cc(N2CCN(CCOC(=O)CCCC(=O)OCCC(F)(F)C(F)(F)C(F)(F)C(F)(F)C(F)(F)C(F)(F)F)CC2)n1 | > 500 | > 500 | – | – | – | – | 28.3 |
